Screens deposited in PubChem by Broad Institute.
INS-1E rescue = protection of INS-1E cells from cytokine death, primary screen, ATP luminescence, single point; INS-1E cytokine-induced death, 48 h; normalised: neutral wells 0, positive control 100; protection from cytokine-induced ATP loss, % at 10 µM; hit rate 0.1% among 20,000; AID 488910, 2010;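 active = mean replicate protection from cytokine-induced ATP loss at least 50% and at least 75% of replicates each reaching 50%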
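Material: INS-1E rat cells; Quantity: 8000 cells/well; Buffer or medium: phenol-red-free RPMI with 5% fetal bovine serum; Probe or stimulus: cytokine cocktail of IFN-γ, TNF-α and IL-1β; Compound dosing: single test concentration per compound, delivered by pin transfer; Incubation: 48 h co-treatment, 10 min post-lysis read; Signal: CellTiter-Glo luminescence.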
T cruzi HTS = inhibitors of intracellular Trypanosoma cruzi, primary screen, cell-based, plate reader, single point, set 2. intracellular Trypanosoma cruzi in host cells. hit rate 4.9% among 22,000. activity score (inhibition), % at 5.01 µM. AID 651903, 2012; in the data active = activity score above about 55%;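 note: parasites and compound incubated about four days before reading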
A1 apoptosis 2 = A1 inhibitors via caspase activation, primary screen, cell-based, luminescence, HTS, two replicates. 24,000 tested, under 10 active. MEF A1-2A-BIM cells, caspase-Glo luminescence, 3 h; percent of clofoctol response, DMSO zero. caspase activation, % (test concentration not listed); in the data active = caspase activation above about 5.9%
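Material: A1-2A-BIM-expressing MEF cells. Buffer or medium: RPMI-1640 plus 10% FBS. Incubation: cells settled overnight, compound exposure 3 h at 37 °C, 5% CO2. Signal: Caspase-Glo 3/7 luminescence, 1 h at room temperature.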
A number is an active result; n = inactive; x = no result shown. Only a selection was taken, and hits are over-represented in it overall.

SMILES	INS-1E rescue	T cruzi HTS	A1 apoptosis 2
C[C@H]1CN([C@@H](C)CO)C(=O)CCCn2nncc2CO[C@@H]1CN(C)S(=O)(=O)c1ccc(-c2ccccc2)cc1	x	83.7	x
COc1ccc(CN(C)C[C@H]2Oc3ccc(NC(=O)Nc4ccc(C(F)(F)F)cc4)cc3CC(=O)N([C@@H](C)CO)C[C@@H]2C)cc1	n	n	n
O=C(NO)c1ccc(C(=O)N/N=C/c2cccc3ccccc23)cc1	n	n	x
C[C@@H]1CN([C@@H](C)CO)C(=O)Cc2cc(NC(=O)CCC(F)(F)F)ccc2O[C@H]1CN(C)Cc1ccc(Oc2ccccc2)cc1	x	x	n
COc1ccc(NCc2ccc(C(=O)Nc3ccccc3[N+](=O)[O-])cc2)cc1OC	x	x	n
C[C@H](CO)N1C[C@H](C)[C@H](CN(C)Cc2ccc(C(F)(F)F)cc2)Oc2ccc(NC(=O)Nc3cccc4ccccc34)cc2CC1=O	n	79	x
C[C@@H]1CN([C@H](C)CO)C(=O)c2cc(NS(=O)(=O)c3cccs3)ccc2O[C@H]1CN(C)S(=O)(=O)c1ccc(F)cc1	x	n	x
C[C@@H]1CN([C@H](C)CO)C(=O)c2cccc(NC(=O)C3CCCCC3)c2O[C@H]1CN(C)Cc1ccc(C(F)(F)F)cc1	n	78.3	x
Cc1ccc(S(=O)(=O)Nc2cccc3c2O[C@H](CN(C)Cc2ccc(C(=O)Nc4ccccc4N)cc2)[C@H](C)CN([C@H](C)CO)C3=O)cc1	n	n	x
C[C@@H]1CN([C@@H](C)CO)C(=O)c2cc(NC(=O)Nc3ccc(C(F)(F)F)cc3)ccc2O[C@@H]1CN(C)S(=O)(=O)c1ccc(F)cc1	n	68	n
O=C(N/N=C/c1ccccc1[N+](=O)[O-])c1ccccc1O	n	n	n
C[C@@H]1CN([C@H](C)CO)C(=O)c2cccc(NS(=O)(=O)c3ccccc3)c2O[C@@H]1CN(C)Cc1ccc(-c2ccccc2)cc1	n	n	x
Cc1ccc(S(=O)(=O)Nc2ccc3c(c2)C(=O)N([C@H](C)CO)C[C@H](C)[C@H](CN(C)C(=O)Nc2ccc(C(F)(F)F)cc2)OCCCC[C@@H](C)O3)cc1	n	63.3	n
C[C@H]1CN([C@@H](C)CO)C(=O)c2cc(NC(=O)C3CCCCC3)ccc2O[C@@H]1CN(C)CC1CC1	n	n	n
CN(C)CCCOc1ccc(/C=N/NC(=O)CCCCCCC(=O)NO)cc1	x	x	n
COc1ccc(S(=O)(=O)N(C)C[C@@H]2OCCCC[C@@H](C)Oc3ccc(NC(=O)Nc4ccc(C(F)(F)F)cc4)cc3C(=O)N([C@H](C)CO)C[C@@H]2C)cc1	n	64.6	x
C[C@@H]1CCCCO[C@H](CN(C)Cc2ccc(C(F)(F)F)cc2)[C@@H](C)CN([C@H](C)CO)C(=O)c2cc(NC(=O)Nc3ccc(C(F)(F)F)cc3)ccc2O1	n	70.7	n
C[C@H](CO)N1C[C@H](C)[C@H](CN(C)Cc2ccc(C(=O)O)cc2)Oc2c(NC(=O)c3cnccn3)cccc2C1=O	n	n	n
C[C@H](CO)N1C[C@H](C)[C@@H](CN(C)CC2CCCCC2)Oc2ccc(NC(=O)Nc3ccc(F)cc3)cc2CC1=O	x	x	n
Cc1noc(C)c1S(=O)(=O)Nc1ccc2c(c1)C(=O)N([C@H](C)CO)C[C@H](C)[C@H](CN(C)Cc1ccc(C(F)(F)F)cc1)O2	n	63	x
C[C@@H]1CN([C@@H](C)CO)C(=O)c2cc(NC(=O)Nc3ccc(C(F)(F)F)cc3)ccc2O[C@@H](C)CCCCO[C@@H]1CN(C)S(=O)(=O)c1cccs1	x	x	n
O=C(CCCCCC(=O)N/N=C/c1cc(O)ccc1[N+](=O)[O-])NO	n	n	n
C[C@H]1CN([C@@H](C)CO)C(=O)Cc2cc(NC(=O)Nc3cccc4ccccc34)ccc2O[C@@H]1CN(C)Cc1ccc(C(F)(F)F)cc1	n	69	n
COc1cccc(OC)c1/C=N/NC(=O)CCCCCCC(=O)Nc1ccccc1O	n	n	n
C=C(C)[C@@H]1CC=C(/C=N/NC(=O)c2ccccc2O)CC1	n	n	n
C[C@H](CO)N1C[C@H](C)[C@H](CN(C)Cc2ccc(C(=O)Nc3ccccc3N)cc2)Oc2ccc(NC(=O)Cc3ccccc3)cc2CC1=O	n	64	x
